{"source": "ChEMBL document CHEMBL3414514", "about": "“Synthesis and pharmacological evaluation of novel bisindole derivatives bearing oximes moiety: identification of novel proapoptotic agents” (Eur J Med Chem, 2015)", "key": {"[1]": {"assay": "Cell cycle arrest in human T24 cells assessed as accumulation at G1 phase at 10 uM after 48 hrs by Rnase A/propidium iodide staining-based flow cytometry (reference value: 34.43%)", "assay_type": "functional", "conditions": "T-24", "outline": "(§1)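 T24 cells exposed to […] for 48 h, washed with ice-cold PBS, then fixed and permeabilized overnight in ice-cold 70% ethanol. RNase A (100 mg/mL) treatment at 37 C for 30 min, then PI staining (1 mg/mL) in the dark at 4 C for 30 min. Flow cytometry gave the percentage of cells in G1, S and G2 phase.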"}, "[2]": {"assay": "Induction of apoptosis in human T24 cells assessed as caspase-3 upregulation at IC50 after 24 hrs by qRT-PCR analysis relative to control", "assay_type": "functional, cell-based", "conditions": "T-24"}, "[3]": {"assay": "Induction of apoptosis in human T24 cells assessed as caspase-9 upregulation after 24 hrs by qRT-PCR analysis", "assay_type": "functional, cell-based", "conditions": "T-24", "outline": "(§2)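 T24 cells treated at […] for 24 h before RNA extraction. SYBR Green qRT-PCR with 500 nM primers: 2 min at 50 C, 10 min at 95 C, then 40 cycles of 15 s at 95 C and 1 min at 60 C. Expression by the ΔCt method against actin, normalized to untreated cells; run in triplicate.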"}, "[4]": {"assay": "Induction of apoptosis in human T24 cells assessed as caspase-8 upregulation at IC50 after 24 hrs by qRT-PCR analysis relative to control", "assay_type": "functional, cell-based", "conditions": "T-24"}, "[5]": {"assay": "Induction of apoptosis in human T24 cells assessed as AIF upregulation at IC50 after 24 hrs by qRT-PCR analysis relative to control", "assay_type": "functional, cell-based", "conditions": "T-24"}, "[6]": {"assay": "Induction of apoptosis in human T24 cells assessed as tp53 upregulation after 24 hrs by qRT-PCR analysis", "assay_type": "functional, cell-based", "conditions": "T-24"}, "[7]": {"assay": "Cell cycle arrest in human T24 cells assessed as reduction in CDK4 level after 24 hrs by Western blotting analysis", "assay_type": "functional, cell-based", "conditions": "T-24", "outline": "(§3)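 T24 cells treated at […] for 24 h and lysed in ice-cold RIPA buffer with protease inhibitors and NaF. Protein measured by Bradford; 30 micrograms per lane run on 12% SDS-PAGE and transferred to PVDF. Blocked 2 h at room temperature, primary antibody overnight at 4 C, HRP secondary (1:2000) 1 h, chemiluminescence detection.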"}, "T-24 [8]": {"tested_on": "T-24", "assay": "Induction of apoptosis in human T24 cells assessed as necrotic cells at 5 uM after 24 hrs by annexin-V-FITC/propidium iodide staining-based flow cytometry (reference value: 1.66%)", "assay_type": "functional"}, "T-24 [9]": {"tested_on": "T-24", "assay": "Induction of apoptosis in human T24 cells assessed as pycnosis at 5 to 20 uM after 24 hrs by AO/EB staining-based fluorescence microscopic analysis relative to control", "assay_type": "functional, cell-based", "outline": "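T24 cells seeded at 5 × 10^4 cells/mL on cover slips. Medium was replaced with fresh medium containing 10% FBS and compound at 5, 10 or 20 µM for 24 h. Cover slips were inverted onto AO/EB stain and viewed by fluorescence microscopy. Live cells score uniform green, early apoptotic green-yellow, late apoptotic orange, and necrotic orange without condensed chromatin. Untreated cells served as control.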"}, "[10]": {"assay": "Cytotoxicity against human T24 cells after 2 days by MTT assay", "assay_type": "functional, cell-based", "conditions": "T-24, 48 h", "outline": "(§4)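 Cells grown in medium with 10% heat-inactivated FBS at 37 C under 5% CO2. Compounds dissolved in medium with 1% DMSO; controls received 1% DMSO. After 2 days, MTT (10 mg/mL) added for 4 h, formazan dissolved in DMSO and absorbance read at 570/630 nm. Survival taken relative to negative control; IC50 by Bliss method (n = 5), at least three independent experiments.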"}, "T-24 [11]": {"tested_on": "T-24", "assay": "Induction of apoptosis in human T24 cells assessed as late apoptotic cells at 20 uM after 24 hrs by annexin-V-FITC/propidium iodide staining-based flow cytometry (reference value: 2.08%)", "assay_type": "functional"}, "T-24 [12]": {"tested_on": "T-24", "assay": "Induction of apoptosis in human T24 cells assessed as increase in caspase-9 protein expression at 20 uM after 6 to 24 hrs by Western blotting analysis", "assay_type": "functional, cell-based"}, "T-24 [13]": {"tested_on": "T-24", "assay": "Induction of apoptosis in human T24 cells assessed as viable cells at 20 uM after 24 hrs by annexin-V-FITC/propidium iodide staining-based flow cytometry (reference value: 93.5%)", "assay_type": "functional", "conditions": "T-24, 24 h, read-out: Activity"}, "[14]": {"assay": "Induction of apoptosis in human T24 cells assessed as Bcl2 upregulation after 24 hrs by qRT-PCR analysis", "assay_type": "functional, cell-based", "conditions": "T-24", "outline": "as §2"}, "[15]": {"assay": "Cell cycle arrest in human T24 cells assessed as accumulation at S phase at 20 uM after 48 hrs by Rnase A/propidium iodide staining-based flow cytometry (reference value: 62%)", "assay_type": "functional", "conditions": "T-24", "outline": "as §1"}, "[16]": {"assay": "Induction of apoptosis in human T24 cells assessed as Bax upregulation after 24 hrs by qRT-PCR analysis", "assay_type": "functional, cell-based", "conditions": "T-24", "outline": "as §2"}, "[17]": {"assay": "Induction of apoptosis in human T24 cells assessed as AIF upregulation after 24 hrs by qRT-PCR analysis", "assay_type": "functional, cell-based", "conditions": "T-24", "outline": "as §2"}, "[18]": {"assay": "Cell cycle arrest in human T24 cells assessed as alteration in cyclin A level at 5 to 20 uM after 24 hrs by Western blotting analysis", "assay_type": "functional, cell-based", "conditions": "T-24"}, "HUVEC": {"tested_on": "HUVEC", "assay": "Cytotoxicity against human HUVEC cells after 2 days by MTT assay", "assay_type": "cell-based", "conditions": "48 h", "outline": "as §4"}, "T-24 [19]": {"tested_on": "T-24", "assay": "Induction of apoptosis in human T24 cells assessed as late apoptotic cells at 5 uM after 24 hrs by annexin-V-FITC/propidium iodide staining-based flow cytometry (reference value: 2.08%)", "assay_type": "functional"}, "[20]": {"assay": "Induction of apoptosis in human T24 cells assessed as caspase-8 upregulation after 24 hrs by qRT-PCR analysis", "assay_type": "functional, cell-based", "conditions": "T-24", "outline": "as §2"}, "[21]": {"assay": "Cell cycle arrest in human T24 cells assessed as accumulation at G1 phase at 20 uM after 48 hrs by Rnase A/propidium iodide staining-based flow cytometry (reference value: 34.43%)", "assay_type": "functional", "conditions": "T-24"}, "[22]": {"assay": "Cell cycle arrest in human T24 cells assessed as reduction in CDK2 level after 24 hrs by Western blotting analysis", "assay_type": "functional, cell-based", "conditions": "T-24", "outline": "as §3"}, "T-24 [23]": {"tested_on": "T-24", "assay": "Induction of apoptosis in human T24 cells assessed as early apoptotic cells at 5 uM after 24 hrs by annexin-V-FITC/propidium iodide staining-based flow cytometry (reference value: 2.74%)", "assay_type": "functional"}, "[24]": {"assay": "Cell cycle arrest in human T24 cells assessed as increase in p53 level after 24 hrs by Western blotting analysis", "assay_type": "functional, cell-based", "conditions": "T-24", "outline": "as §3"}, "T-24 [25]": {"tested_on": "T-24", "assay": "Induction of apoptosis in human T24 cells assessed as late apoptotic cells at 10 uM after 24 hrs by annexin-V-FITC/propidium iodide staining-based flow cytometry (reference value: 2.08%)", "assay_type": "functional"}, "A549": {"tested_on": "A549", "assay": "Cytotoxicity against human A549 cells after 2 days by MTT assay", "assay_type": "functional, cell-based", "conditions": "A549, 48 h", "outline": "as §4"}, "T-24 [26]": {"tested_on": "T-24", "assay": "Induction of apoptosis in human T24 cells assessed as necrotic cells at 10 uM after 24 hrs by annexin-V-FITC/propidium iodide staining-based flow cytometry (reference value: 1.66%)", "assay_type": "functional"}, "T-24 [27]": {"tested_on": "T-24", "assay": "Induction of apoptosis in human T24 cells assessed as necrotic cells at 20 uM after 24 hrs by annexin-V-FITC/propidium iodide staining-based flow cytometry (reference value: 1.66%)", "assay_type": "functional"}, "[28]": {"assay": "Induction of apoptosis in human T24 cells assessed as caspase-3 upregulation after 24 hrs by qRT-PCR analysis", "assay_type": "functional, cell-based", "conditions": "T-24", "outline": "as §2"}, "HepG2": {"tested_on": "HepG2", "assay": "Cytotoxicity against human HepG2 cells after 2 days by MTT assay", "assay_type": "functional, cell-based", "conditions": "HepG2, 48 h", "outline": "as §4"}, "[29]": {"assay": "Cytotoxicity against human SKOV3 cells after 2 days by MTT assay", "assay_type": "functional, cell-based", "conditions": "SK-OV-3, 48 h", "outline": "as §4"}}, "note": "Active and inactive are the calls of the source. No cut-off for these calls is given here."}
{"smiles": "COc1ccc2c(c1)/C(=N\\O)C(c1c[nH]c3ccc(OC)cc13)=N2", "values": [{"measurement": "Activity", "setting": "[1]", "result": 57, "unit": "%"}, {"measurement": "fold change (FC)", "setting": "[2]", "result": 24.8}, {"measurement": "Activity", "setting": "[3]", "result": "Dose-dependent effect"}, {"measurement": "fold change (FC)", "setting": "[4]", "result": 8.03}, {"measurement": "fold change (FC)", "setting": "[5]", "result": 4.47}, {"measurement": "Activity", "setting": "[6]", "result": "Dose-dependent effect"}, {"measurement": "Activity", "setting": "[7]", "result": "Dose-dependent effect"}, {"measurement": "Activity", "setting": "T-24 [8]", "result": 1.18, "unit": "%"}, {"measurement": "Activity", "setting": "T-24 [9]", "result": "Active"}, {"measurement": "IC50", "setting": "[10]", "result": 4.31, "unit": "µM"}, {"measurement": "Activity", "setting": "T-24 [11]", "result": 7.13, "unit": "%"}, {"measurement": "Activity", "setting": "T-24 [12]", "result": "Active"}, {"measurement": "viability at 20 µM", "setting": "T-24 [13]", "result": 58.1, "unit": "%"}, {"measurement": "Activity", "setting": "[14]", "result": "Dose-dependent effect"}, {"measurement": "Activity", "setting": "[15]", "result": 28.4, "unit": "%"}, {"measurement": "Activity", "setting": "[16]", "result": "Dose-dependent effect"}, {"measurement": "Activity", "setting": "[17]", "result": "Dose-dependent effect"}, {"measurement": "Activity", "setting": "[18]", "result": "inactive"}, {"measurement": "IC50", "setting": "HUVEC", "result": "> 100", "unit": "µM"}, {"measurement": "Activity", "setting": "T-24 [19]", "result": 6.03, "unit": "%"}, {"measurement": "Activity", "setting": "[20]", "result": "Dose-dependent effect"}, {"measurement": "Activity", "setting": "[21]", "result": 66.9, "unit": "%"}, {"measurement": "Activity", "setting": "[22]", "result": "Dose-dependent effect"}, {"measurement": "Activity", "setting": "T-24 [23]", "result": 6.89, "unit": "%"}, {"measurement": "Activity", "setting": "[24]", "result": "Dose-dependent effect"}, {"measurement": "Activity", "setting": "T-24 [25]", "result": 7.06, "unit": "%"}, {"measurement": "IC50", "setting": "A549", "result": 6.09, "unit": "µM"}, {"measurement": "Activity", "setting": "T-24 [26]", "result": 1.22, "unit": "%"}, {"measurement": "Activity", "setting": "T-24 [27]", "result": 2.07, "unit": "%"}, {"measurement": "Activity", "setting": "[28]", "result": "Dose-dependent effect"}, {"measurement": "IC50", "setting": "HepG2", "result": 9.92, "unit": "µM"}, {"measurement": "IC50", "setting": "[29]", "result": 12.5, "unit": "µM"}]}
